# Reference: ChEMBL document CHEMBL6134796, “Development and Evaluation of Indole-Based Phospholipase D Inhibitors for Lung Cancer Immunotherapy” (J Med Chem, 2025)
# The source made the active and inactive calls. The calls are words filed in the database; no cut-off is given here.
# What was measured:
# [1] = tested on: Lewis lung carcinoma cell line; assay: Antitumor activity against mouse Lewis lung carcinoma cell line allografted in […] male C57BL/6 mouse model assessed as reduction in cell proliferation at 10 mg/kg, po measured every other day for 3 weeks; type: functional, organism-based
# A549 [2] = assay: Induction of apoptosis in human A549 cells increase in caspase-3 level; type: functional, cell-based
# Outline: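 Cells plated at about 40% density and treated at 10 μM for 48 h, with Ac-DEVD-CHO as the caspase-3 inhibitor control. Incubated with 1 μM NucView 488 caspase-3 substrate in PBS for 30 min at room temperature. Stained with 1 μM Hoechst 33342 and fluorescence quantified on a plate reader.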
# [3] = target: T1, Phospholipase D1 (Homo sapiens) (UniProt Q13393); assay: Inhibition of PLD1 (unknown origin) overexpressed in human A549 cells; type: cell-based
# T1 sequence (whole entry): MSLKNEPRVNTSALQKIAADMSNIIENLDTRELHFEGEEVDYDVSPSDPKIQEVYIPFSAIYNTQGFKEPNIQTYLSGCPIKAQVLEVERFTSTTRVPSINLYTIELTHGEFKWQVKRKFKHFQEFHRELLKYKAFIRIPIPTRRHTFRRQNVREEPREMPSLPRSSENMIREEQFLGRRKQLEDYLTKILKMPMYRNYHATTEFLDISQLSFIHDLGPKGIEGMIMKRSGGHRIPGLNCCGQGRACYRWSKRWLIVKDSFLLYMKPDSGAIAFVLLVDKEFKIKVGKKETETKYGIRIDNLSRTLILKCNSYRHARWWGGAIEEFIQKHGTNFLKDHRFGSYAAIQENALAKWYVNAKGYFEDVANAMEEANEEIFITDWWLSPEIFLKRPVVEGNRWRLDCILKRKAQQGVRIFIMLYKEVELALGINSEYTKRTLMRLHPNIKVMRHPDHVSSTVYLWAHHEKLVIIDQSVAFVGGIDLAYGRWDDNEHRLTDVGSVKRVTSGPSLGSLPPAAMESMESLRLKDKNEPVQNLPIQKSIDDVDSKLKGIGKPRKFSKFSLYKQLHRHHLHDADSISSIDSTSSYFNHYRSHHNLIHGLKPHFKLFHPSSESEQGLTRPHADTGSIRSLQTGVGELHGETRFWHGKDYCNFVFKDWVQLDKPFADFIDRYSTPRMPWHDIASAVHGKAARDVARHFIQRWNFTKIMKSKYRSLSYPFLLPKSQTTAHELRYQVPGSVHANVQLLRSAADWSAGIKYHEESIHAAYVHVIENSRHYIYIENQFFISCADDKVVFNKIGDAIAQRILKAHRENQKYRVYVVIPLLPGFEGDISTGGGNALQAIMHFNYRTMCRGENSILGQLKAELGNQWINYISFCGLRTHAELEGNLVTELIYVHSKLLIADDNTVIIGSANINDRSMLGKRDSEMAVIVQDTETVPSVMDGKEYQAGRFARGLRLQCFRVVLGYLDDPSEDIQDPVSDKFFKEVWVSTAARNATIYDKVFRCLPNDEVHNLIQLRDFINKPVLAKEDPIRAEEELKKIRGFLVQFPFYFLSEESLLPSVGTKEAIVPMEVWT
# Outline: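 A549 cells transfected with wild-type PLD1, PLD1 mutants (L425A, F614A, F789A) or PLD2, then compound-treated. PLD activity measured as [3H]phosphatidylbutanol formed in the presence of 1-butanol after [3H]myristic acid labeling, expressed as % of total lipid cpm. At least three independent experiments.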
# A549 [4] = assay: Cytotoxicity against human A549 cells assessed as inhibition of cell growth incubated for 48 hrs by WST-1 assay; type: functional, cell-based; conditions: A549, 48 h
# [5] = target: T2, Phospholipase D1 (Mus musculus) (UniProt Q9Z280); assay: In vivo inhibition of PLD1 in male C57BL/6 mouse allografted with mouse Lewis lung carcinoma cell line assessed as increase in CD4+ cell population at 10 mg/kg, po by immunofluorescence analysis; type: functional, organism-based
# T2 sequence (whole entry): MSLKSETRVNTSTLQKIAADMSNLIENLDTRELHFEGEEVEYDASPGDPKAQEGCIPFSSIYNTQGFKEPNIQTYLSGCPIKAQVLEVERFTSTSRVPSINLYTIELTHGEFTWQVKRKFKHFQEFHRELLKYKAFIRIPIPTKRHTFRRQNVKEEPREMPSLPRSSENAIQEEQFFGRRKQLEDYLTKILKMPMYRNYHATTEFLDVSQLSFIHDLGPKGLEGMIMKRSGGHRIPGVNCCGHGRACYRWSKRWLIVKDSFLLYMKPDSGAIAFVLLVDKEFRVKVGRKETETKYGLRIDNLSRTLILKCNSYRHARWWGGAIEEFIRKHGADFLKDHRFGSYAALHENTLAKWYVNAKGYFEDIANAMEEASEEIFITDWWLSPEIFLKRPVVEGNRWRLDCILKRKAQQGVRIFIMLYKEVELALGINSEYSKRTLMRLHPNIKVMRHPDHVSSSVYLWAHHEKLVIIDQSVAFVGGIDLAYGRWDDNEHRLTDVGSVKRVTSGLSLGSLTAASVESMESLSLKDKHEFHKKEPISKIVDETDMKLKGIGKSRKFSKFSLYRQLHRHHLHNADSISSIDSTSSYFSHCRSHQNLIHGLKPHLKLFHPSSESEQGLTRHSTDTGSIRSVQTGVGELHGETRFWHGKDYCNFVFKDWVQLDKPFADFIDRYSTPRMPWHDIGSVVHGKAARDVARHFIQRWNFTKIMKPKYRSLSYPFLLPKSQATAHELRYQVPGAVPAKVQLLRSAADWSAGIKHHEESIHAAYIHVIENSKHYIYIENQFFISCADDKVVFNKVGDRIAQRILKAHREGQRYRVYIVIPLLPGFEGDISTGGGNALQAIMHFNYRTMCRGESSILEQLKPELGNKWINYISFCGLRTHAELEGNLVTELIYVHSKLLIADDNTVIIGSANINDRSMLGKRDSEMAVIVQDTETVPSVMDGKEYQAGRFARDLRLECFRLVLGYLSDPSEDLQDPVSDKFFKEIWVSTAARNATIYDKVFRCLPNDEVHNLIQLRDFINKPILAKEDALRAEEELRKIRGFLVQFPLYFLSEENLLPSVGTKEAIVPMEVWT
# Outline: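 Same LLC syngeneic C57BL/6 model, 10 mg/kg PO every other day for 3 weeks. Tumor tissues were stained by immunofluorescence for CD80+ and CD163+ cells, CD8+ T cells, and CD4+/IL-17+ and Treg populations. Nuclei were counterstained with 1 μM Hoechst 33342 and imaged by confocal microscopy.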
# A549 [6] = assay: Downregulation of CD24 expression in human A549 cells by flow cytometry analysis; type: functional, cell-based
# Outline: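 A549 cells treated with compound. Surface "don't eat-me" and "eat-me" markers measured by flow cytometry.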
# [7] = tested on: Lewis lung carcinoma cell line; assay: Antitumor activity against mouse Lewis lung carcinoma cell line allografted in male C57BL/6 mouse model assessed as reduction in […] expression at 10 mg/kg, po measured every other day for 3 weeks by IHC analysis
# A549 [8] = assay: Inhibition of cell migration in human A549 cells measured after 24 hrs by crystal violet staining based light microscopic analysis; type: functional
smiles,measurement,setting,value
O=C(CCc1c[nH]c2ccccc12)Nc1cc(C(F)(F)F)cc(C(F)(F)F)c1,Activity,[1],Active
same,Activity,A549 [2],Active
same,inhibition,[3],Active
same,IC50,A549 [4],18 µM
same,inhibition,[5],Active
same,Activity,A549 [6],Active
same,Activity,[7],Active
same,inhibition,A549 [8],Active
